Experimental data pooled from the literature.
Protocols differ between the studies behind these lines.
Target: Leukocyte tyrosine kinase receptor (LTK, Homo sapiens, UniProt P29376)

COc1ncccc1-c1cnn2ccc(N3CCN(C(=O)OC(C)C)CC3)nc12  remaining binding (binding; competition with immobilised ligand; 1 µM): 68%
CC(C)(C)c1nc2c(s1)c1nc(N)ncc1c1ccc(NS(=O)(=O)c3c(F)cccc3F)c(F)c12  remaining activity (enzyme activity; inhibitor; radiometric; 1 µM): 90%
Cc1nn(C)cc1-c1nc2c(N3CCN(Cc4ccc(Cl)cc4)CC3)c(Cl)cnc2[nH]1  remaining binding (binding; competition with immobilised ligand; 1 µM): 100%
Cn1cc(-c2cc(F)cc(N3CCn4c(cc5c4CCCC5)C3=O)c2CO)cc(Nc2ccc(N3CCN(C4COC4)CC3)cn2)c1=O  inhibition (enzyme activity; inhibitor; 0.1 µM): 11%
Cn1cncc1[C@](O)(COc1ccc(C#N)cc1-c1ccc(OC(F)(F)F)cc1)c1ccc(C#N)cc1  remaining binding (cell-free assay; competition with immobilised ligand; 1 µM): 91%
Nc1nccc(-c2c(-c3ccc(F)cc3)ncn2C2CCNCC2)n1  remaining activity (enzyme activity; inhibitor; radiometric; 0.5 µM): 97.3%
CC(C)(C)c1nc(-c2cccc(NS(=O)(=O)c3c(F)cccc3F)c2F)c(-c2ccnc(N)n2)s1  remaining activity (enzyme activity; inhibitor; radiometric; 1 µM): 93%
Nc1ncc(-c2nc(N3CCOCC3)nc(N3CCOCC3)n2)c(C(F)F)n1  remaining binding (cell-free assay; competition with immobilised ligand; 10 µM): 26%
COc1ccc(OC)c2c(=S)c3ccccc3[nH]c12  remaining activity (enzyme activity; inhibitor; radiometric; 0.5 µM): 84.5%
Cn1cc(-c2cccc(N3CCc4c(sc5c4CC(C)(C)C5)C3=O)c2CO)cc(Nc2ccncn2)c1=O  inhibition (enzyme activity; inhibitor; 1 µM): 4%
